Test results: the RNAGym collection of RNA variant scans (doi:10.1126/science.aae0568)
Variants at the floor of the assay were thinned out.

B1: tRNA (parent)
chain: GUUCCGUUGGCGUAAUGGUAACGCGUCUCCCUCCUAAGGAGAAGACUGCGGGUUCGAGUCCCGUACGGAACG

Variants of: B1
Test: yeast fitness relative to wild type (ratio to wild type); higher = fitter; tRNA-Arg(CCU), competitive growth, 37 C, YPD
Method in brief: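 The tRNA-Arg(CCU) gene variants were made by chemical synthesis with a 3% per-site mutation rate at 69 sites and inserted at the native genomic locus of Saccharomyces cerevisiae. After pooling, the strains were competed in YPD at 37°C for 24 hours in six parallel replicates. Gene amplicons from the start population and each end population were read by 100-nucleotide paired-end sequencing, and Darwinian fitness relative to wild type was taken from genotype frequency changes. Genotypes needed ≥ 100 starting reads, and estimates < 0.5 were set to 0.5.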

Row | Variant | yeast fitness
1 | U2C G48A A69C | 0.705
2 | U2C C4A C60A C62U | ≤ 0.5
3 | U2C G10A U54A | 0.554
4 | U2C G52A | 0.75
5 | U2C G9C C24U U26G | ≤ 0.5
6 | U2C C22A C29A C55U C61A | ≤ 0.5
7 | U2C G9A C24G C30U C62U | ≤ 0.5
8 | U2C U3A U19G G44C | 0.591
9 | U2C G6A C11U | 0.587
10 | U2C C30U A37C G38C U54A | ≤ 0.5
11 | U2C G12A G18C C33U C60A | ≤ 0.5
12 | U2C C24G A36G A42U A45U | ≤ 0.5
13 | U2C A36C G38C C55U C62A | ≤ 0.5
14 | U2C G63C C66U | ≤ 0.5
15 | U2C G12C C49U A65G | ≤ 0.5
16 | U2C C49G C55U | 0.573
17 | U2C C22U G48A G63C | 0.701
18 | U2C A42G C55U | ≤ 0.5
19 | U2C G6A | 0.998
20 | U2C C4G G6C G18A C24U C27A U35C G41A U47C | ≤ 0.5
21 | U2C G6A U16A | 0.65
22 | U2C G18A U28C A42C | ≤ 0.5
23 | U2C C5G C27U A45G U53C | ≤ 0.5
24 | U2C A21G C33G A69C | 0.57

Row | Variant | yeast fitness
25 | U2C C11G C24A | 0.665
26 | U2C C4A G23A C61A | ≤ 0.5
27 | U2C A40G A43U A45C | ≤ 0.5
28 | U2C C11U | 1.03
29 | U2C C29U C31G U35A | ≤ 0.5
30 | U2C G56A | 1.02
31 | U2C A37U A43U | 0.568
32 | U2C C22G A37C A45U G67A | ≤ 0.5
33 | U2C C46U G50A | 0.737
34 | U2C C4G G9A C24U A45C | ≤ 0.5
35 | U2C C5G A45C A69U | 0.549
36 | U2C U3C C34U C55A | ≤ 0.5
37 | U2C C11A A14C C22U A45U | ≤ 0.5
38 | U2C G50A G51A | 0.511
39 | U2C C34G | 0.62
40 | U2C A57C | 0.679
41 | U2C A57U | 0.685
42 | U2C C27A | 0.749
43 | U2C G17A U19C G50C G56C | ≤ 0.5
44 | U2C G25A A42U A65C G67C | ≤ 0.5
45 | U2C G25A A69U | 0.711
46 | U2C A20U C34G A42G A43U A65G | ≤ 0.5
47 | U2C A37G G68C | ≤ 0.5
48 | U2C C5A A65U | 0.668

Row | Variant | yeast fitness
49 | U2C A43U G50A U54G G68C | ≤ 0.5
50 | U2C C5A G10C G12A G23A | ≤ 0.5
51 | U2C A43U U47C | 0.749
52 | U2C A40G A43U A45C A57G A65C | 0.52
53 | U2C C5A C24A U47A C66G | ≤ 0.5
54 | U2C U3A C24A C27U A42G G56C C66U | ≤ 0.5
55 | U2C A43U G50A U54G C62U | ≤ 0.5
56 | U2C G10C A45C | ≤ 0.5
57 | U2C G23A C46U | 0.528
58 | U2C C30U A36C A45U G50C | ≤ 0.5
59 | U2C G17C G23A G52A C61U | ≤ 0.5
60 | U2C C24G | 0.946
61 | U2C G25C A43U | 0.624
62 | U2C A40G A45C | ≤ 0.5
63 | U2C G63C | 0.747
64 | U2C G23C C31G C33U A42G G50U G52C G58C | ≤ 0.5
65 | U2C C4G C27G U32A U35C C49A U59C | ≤ 0.5
66 | U2C G38A A70G | 0.541
67 | U2C A37G A40G A45U | ≤ 0.5
68 | U2C C4A U13C C29U U47A G52A C62U | ≤ 0.5
69 | U2C G18A C29A | ≤ 0.5
70 | U2C C29U C62U A70U | ≤ 0.5
71 | U2C G38A C60G | 0.558
72 | U2C A45G G56C | 0.575

Row | Variant | yeast fitness
73 | U2C A37U U53A G63A | ≤ 0.5
74 | U2C C24G U26G C34A A36C | ≤ 0.5
75 | U2C C29U G38C A43U U53G G63C | ≤ 0.5
76 | U2C C66A A69C | ≤ 0.5
77 | U2C C4U C31A C33U G56C | ≤ 0.5
78 | U2C A40C A57C C66U | ≤ 0.5
79 | U2C A36C G39A A57U | 0.539
80 | U2C G25C C31U U32A | ≤ 0.5
81 | U2C U3C C34U G68C | ≤ 0.5
82 | U2C C24U U59C | 0.537
83 | U2C C34U C46A | ≤ 0.5
84 | U2C C34U A65U | 0.6
85 | U2C G38A C55A | ≤ 0.5
86 | U2C C24G C49U | ≤ 0.5
87 | U2C C5G A37G G48A | ≤ 0.5
88 | U2C C55A G56C G67C | ≤ 0.5
89 | U2C A65U | 1.05
90 | U2C A37G G38C C49U G52C A57C A65C | ≤ 0.5
91 | U2C G58A | 0.893
92 | U2C A43U | 0.989
93 | U2C C5G U59A | 0.613
94 | U2C G18A C24A U28A U32C A57C G67U | ≤ 0.5
95 | U2C G10C C11U C34A A37C | 0.609
96 | U2C G68A | 0.762

Row | Variant | yeast fitness
97 | U2C G68C | 0.963
98 | U2C C49G | 0.798
99 | U2C U3C U19A C61A | ≤ 0.5
100 | U2C G51A C62G C66U | ≤ 0.5
101 | U2C C61G | 0.553
102 | U2C C61A | 0.783
103 | U2C C30G C31G C46G U54A | ≤ 0.5
104 | U2C G48A C66U | 0.681
105 | U2C G10A C49A A65U | ≤ 0.5
106 | U2C G9C | 0.722
107 | U2C C24A U26A U47C | ≤ 0.5
108 | U2C G18C G25C A40C G51A G56A C66G | ≤ 0.5
109 | U2C C5A C30G | ≤ 0.5
110 | U2C C27A A69C | ≤ 0.5
111 | U2C A42G G63A | 0.543
112 | U2C C5U C27G U28A A43U | ≤ 0.5
113 | U2C C27U A69C | 0.729
114 | U2C C11G A14C C61U U64A | 0.623
115 | U2C C55G | 0.583
116 | U2C C46U C66U | 0.779
117 | U2C U7A U35A G56A | ≤ 0.5
118 | U2C C5G G44A C46A G52A C66U | ≤ 0.5
119 | U2C G41A C62U | 0.528
120 | U2C G12C A14G C29U | ≤ 0.5

Row | Variant | yeast fitness
121 | U2C C22U A40U | 0.574
122 | U2C C31G G58A | ≤ 0.5
123 | U2C U3C C5U C34U | ≤ 0.5
124 | U2C G12A A15G C62U | ≤ 0.5
125 | U2C U7A G68A | ≤ 0.5
126 | U2C A40C G48A | 0.751
127 | U2C A45C C46U G68C | ≤ 0.5
128 | U2C C49G G58A | ≤ 0.5
129 | U2C A45G C49G | ≤ 0.5
130 | U2C C29U A37G A57G | ≤ 0.5
131 | U2C C24U U26A U28G U54G | ≤ 0.5
132 | U2C A36U C46G A69U | 0.517
133 | U2C C4U G48A | 0.538
134 | U2C G10A C46G G50A | ≤ 0.5
135 | U2C A42G A45C C61G | ≤ 0.5
136 | U2C C27A C62A | 0.641
137 | U2C A20U A69C | 0.636
138 | U2C A36G | 0.907
139 | U2C A36C | 0.543
140 | U2C A36U | 0.682
141 | U2C G10A C34G C46U G48C U54G | ≤ 0.5
142 | U2C C60A | 0.66
143 | U2C C30U C31G | 0.771
144 | U2C C5G C46U G58A | 0.611

Row | Variant | yeast fitness
145 | U2C U7G C33U C55A | ≤ 0.5
146 | U2C G9C U13C G68C | ≤ 0.5
147 | U2C G6A G23A C27U A45C U47C C60A | ≤ 0.5
148 | U2C C62A | 0.677
149 | U2C C62U | 0.882
150 | U2C C29A U53C C62A G67A | ≤ 0.5
151 | U2C A43U G48A C61G A70C | ≤ 0.5
152 | U2C C30G C33A A65C | ≤ 0.5
153 | U2C C31A | 0.879
154 | U2C C31U | 0.892
155 | U2C C31G | 1.04
156 | U2C C27A A65G | 0.632
157 | U2C A40G G68C | 0.571
158 | U2C G48A C60A A70G | ≤ 0.5
159 | U2C G10C A36C | 0.587
160 | U2C A43C A45C G51C | ≤ 0.5
161 | U2C C11U A37U U53A | ≤ 0.5
162 | U2C C5G C62U | 0.717
163 | U2C G50C G51A C55U | 0.582
164 | U2C G10C A14U G38C | ≤ 0.5
165 | U2C A40U U54A | ≤ 0.5
166 | U2C C4A C27G C34G G51A | 0.514
167 | U2C C4A C29G | 0.704
